Most compounds without a hit are left out; they make up all but 6.3% or so of the library.
M1 antagonist: antagonists of rat M1 muscarinic receptor; P08482; B-score at 10 µM; AID 628; 64,000 compounds, 3.4% hits; CHO-M1 cells, Fluo-4 calcium, ACh EC80 antagonist mode; active compounds read low;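 active means calcium fluorescence response, raw or row-and-column corrected B-score, differing from the plate sample mean either way at a set confidence level, mostly lower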
RORA act: RORA (human) activation; P35398; CHO-K1 Gal4-RORA LBD luciferase reporter, luminescence; percent increase over mock-subtracted basal signal; activation, % at 10 µM; 65,000 compounds, 1.5% hits; AID 560;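 active means activation above the mean of all tested compounds plus 3 SD, cut at about 49% in these data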;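 further: 0% = DMSO-treated RORA cells and 100% = added signal equal to DMSO minus mock-transfected cells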
SF1 activator: activates the human nuclear receptor SF-1; activation, % at 10 µM; 65,000 compounds, 1.9% hits; Q13285; CHO-K1 Gal4-SF-1 LBD luciferase reporter; % increase over DMSO SF-1-specific signal;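 active means activation above the mean activation of all tested compounds plus 3 SD, cut at about 50% in these data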
Target sequence (Q13285 whole entry, looked up, the tested form may be a part): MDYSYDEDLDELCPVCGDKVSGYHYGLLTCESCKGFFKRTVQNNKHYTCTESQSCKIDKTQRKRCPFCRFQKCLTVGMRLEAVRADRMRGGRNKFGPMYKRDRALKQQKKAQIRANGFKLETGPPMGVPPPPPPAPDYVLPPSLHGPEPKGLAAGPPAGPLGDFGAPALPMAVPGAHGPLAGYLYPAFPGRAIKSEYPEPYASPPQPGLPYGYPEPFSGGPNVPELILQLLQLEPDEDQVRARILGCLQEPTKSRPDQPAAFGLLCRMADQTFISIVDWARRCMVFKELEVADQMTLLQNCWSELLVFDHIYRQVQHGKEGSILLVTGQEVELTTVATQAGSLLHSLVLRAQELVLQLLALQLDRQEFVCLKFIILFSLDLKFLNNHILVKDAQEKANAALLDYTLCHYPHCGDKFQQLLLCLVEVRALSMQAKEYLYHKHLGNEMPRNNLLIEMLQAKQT
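Material: Gal4–SF-1 LBD one-hybrid luciferase reporter in CHO-K1 cells | Amount: 4,000 cells per well | Compound dosing: 10 µM single point, 1% DMSO | Schedule: 20 h compound treatment, 37 °C | Measured by: SteadyLite luciferase luminescence | Evaluation: Percent activation versus DMSO | Control set: DMSO-treated SF-1-transfected cells as negative, DMSO-treated mock-transfected cells lacking SF-1 as background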
M1 ag: agonists of M1 muscarinic receptor; CHO-M1 cells, Fluo-4 calcium fluorescence, agonist mode; active compounds read high; AID 626; 64,000 compounds, 3% hits; B-score at 10 µM;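 active means fluorescence rise, raw or as B-score row- and column-corrected plate score, outside the 99.7% band of its plate's samples, either direction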
MT1-MMP txn act: activates MT1-MMP transcription; HT1080 MT1-MMP promoter luciferase reporter, luminescence, overnight; active compounds read high; activation factor at 10 µM; 86,000 compounds, 0.16% hits;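 active means activation factor of at least 2 for MT1-MMP transcription at 10 µM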
M1 antag confirm: confirmation of rat M1 muscarinic receptor antagonists | calcium response (max-min fluorescence) at 10 µM | CHO-M1 cells, Fluo-4 calcium, ACh EC80 antagonism; active compounds read low | 1,700 compounds, 43% hits | shares compounds with M1 antagonist;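 active means calcium response below the same-plate mean of wells given acetylcholine alone at its 80%-effect dose, minus 3 SD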;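 further: raw fluorescence intensity difference in arbitrary instrument units and not normalized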
mGluR4 antag: mGluR4 (human) activity, M1 antagonist secondary assay; 1,700 compounds, 0.9% hits; fluorescence response (max-min) at 10 µM; shares compounds with M1 antagonist; CHO-mGluR4 calcium flux, Fluo-4 fluorescence, glutamate EC80; active compounds read low; AID 678;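 active means fluorescence response below the plate's average for near-maximal glutamate wells, less 3 SD of those wells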;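 further: raw unnormalized fluorescence span taken in the window right after glutamate addition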
* = called active by the depositor; nt = not tested or not shown.

SMILES | M1 antagonist | RORA act | SF1 activator | M1 ag | MT1-MMP txn act | M1 antag confirm | mGluR4 antag
CCOC(=O)C1CCCN(CC(=O)Nc2c(C(=O)OC)[nH]c3ccc(C)cc23)C1 (configuration not stated) | 0.00409 | 19.5 | 12.4 | 0.225 | 1.3 | nt | nt
Cc1cccn2c(=O)c3cc(C(N)=S)c(=N)n(CCCOC(C)C)c3nc12 | -3.32* | -23.3 | -9.6 | 1.98 | 1.1 | 560 | 211
O=C(OCC1CCCN2CCCCC12)c1ccc2c(c1)OCO2 (configuration not stated) | -4.82* | -13.1 | -12.7 | 0.513 | 1.2 | 448 | 196
COC(=O)[C@@H](NC(=O)NC(C)CCc1ccccc1)C(C)C (some centres not stated) | -0.259 | -30.5 | -11.0 | 0.18 | 1.2 | nt | nt
Cn1c(=O)c2c(nc(CN3CCN(C(=O)c4ccco4)CC3)n2Cc2ccccc2F)n(C)c1=O | 1.85 | 33.8 | -6.0 | 0.00987 | 1.1 | nt | nt
NS(=O)(=O)c1ccc2c(c1)C1C=CCC1C(C1CC=CCC1)N2 (configuration not stated) | nt | nt | nt | nt | 1.1 | nt | nt
Cc1cc(C(F)(F)F)nc(NCc2cccnc2)n1 | -1.77 | 10.5 | -12.2 | 0.139 | 1.1 | nt | nt
N#CCCN1CCN(Cn2c3ccccc3c3ccccc32)CC1 | 0.553 | -11.6 | 3.3 | 0.0654 | 1 | nt | nt
Cc1ccc(N2CCN(CCc3nc4cc(NS(C)(=O)=O)ccc4n3C)CC2)cc1 | -3.75* | -2.1 | -0.6 | 1.7 | 0.8 | 503* | 234
CSc1nc(C)cc(OCCNS(=O)(=O)c2ccc(C)cc2)n1 | nt | nt | nt | nt | 1.1 | nt | nt
O=C1c2ccccc2C(O)(Cc2ccccc2)N1c1ccc2c(c1)OCO2 (configuration not stated) | -0.147 | 8.6 | -1.5 | -0.105 | 1.2 | nt | nt
O=C(NCCCN1CCc2ccccc2C1)C1CCN(c2nnc(-n3cccc3)s2)CC1 | -2.92* | -15.1 | -12.0 | -0.0963 | nt | 337* | 209
CCN(CC)CCOC(=O)C12CC3CC(CC(C3)C1)C2 | -16.1* | -7.2 | -1.0 | -2.47 | 1.1 | 173* | 175
Cn1c(OCc2ccc3c(c2)OCO3)nc2c1c(=O)n(Cc1cccc(Cl)c1)c(=O)n2C | -0.513 | -16.3 | 11.2 | 0.0476 | 1 | nt | nt
CCC(=O)N1CCN(CCN=Cc2c(O)n(C3CCCCC3)c(=O)n(C3CCCCC3)c2=O)CC1 | -0.9 | 0.2 | 9.8 | -1.18 | 1 | nt | nt
Clc1cccc(-c2nnc(-c3ccccc3)o2)c1 | -1.71* | 26.2 | 7.5 | -0.331 | nt | 699 | 252
Cc1c(C(=O)N2CCCc3ccccc32)oc2ccc(S(=O)(=O)N3CCOCC3)cc12 | -2.21* | 27.3 | 25.2 | 0.72 | 0.6 | 614 | 264
CCOC(=O)Cc1csc(SCc2nc3sc4c(c3c(=O)[nH]2)CCC4)n1 | nt | nt | nt | nt | 1 | nt | nt
C[C@@H](C(=O)N[C@@H](CO)Cc1ccccc1)[C@@H]1C[C@@]1(C)[C@@H](NC(=O)OCc1ccccc1)c1ccccc1 | nt | nt | nt | nt | 1.2 | nt | nt
O=C(Nc1cccc(Cl)c1)N(CCN1CCOCC1)Cc1cccc(Cl)c1 | -2.41* | 2.5 | -8.0 | 1.02 | 1.4 | 255* | 227
C=CCn1c(SCc2ccccc2C#N)nnc1-c1cc(Br)ccc1O | -3.77* | -0.2 | 18.9 | 1.39 | 1.2 | 330* | 193
Cc1ccc(SCCCCN2C(=O)NC(C)(C)C2=O)cc1 | -2.06* | 11.4 | 12.6 | 0.757 | 1.3 | 480 | 194
O=C(CCCOc1ccc(Cl)cc1Cl)NCC1CCCO1 (configuration not stated) | nt | nt | nt | nt | 1.1 | nt | nt
CCCSc1nnc2c(n1)OC(c1cccn1C)N(C(C)=O)c1ccccc1-2 (configuration not stated) | -10.1* | -15.4 | -18.6 | 0.278 | 1 | 23* | 229
Clc1ccc(COn2nnc3ccccc32)c(Cl)c1 | 0.416 | 37.8 | 35.7 | 0.926 | 1.3 | nt | nt
CCN(CCNC(=O)Nc1ccc(Cl)cc1)c1ccccc1 | -0.912 | -9.0 | 6.0 | -0.7 | 1.1 | nt | nt
Cc1ccccc1CNCc1cccnc1 | nt | nt | nt | nt | 1 | nt | nt
CCOC(=O)N1CCN(C(=O)c2ccc3c(=O)n(CCc4ccccc4)c(=O)[nH]c3c2)CC1 | -5.1* | -9.8 | -1.8 | -0.982 | nt | 296* | 246
Cc1c(C(=O)N(C)Cc2ccccc2)oc2ccc(S(=O)(=O)N3CCCC3)cc12 | -2.33* | 3.1 | 7.3 | 2.54 | 1 | 590 | 249

Compound activity from PubChem BioAssay.
